ChEMBL document CHEMBL3244101, “2-, 3-, and 4-(alpha, alpha, beta, beta-tetrafluorophenethyl)benzylamines. A new class of antiarrhythmic agents” (J Med Chem, 1977)

What was measured:
Canis familiaris [1] = experiment: Effect on cardiac conduction in anesthetized acute myocardial infarction dog model assessed as increase in QT duration at 40 mg/kg, iv administered 10 mins prior to infarction measured after 10 mins (reference value: 2 ms); format: functional, Canis lupus familiaris, Heart
Canis familiaris [2] = experiment: Antiarrhythmic activity in anesthetized acute myocardial infarction dog model assessed as normal ECG complexes at 40 mg/kg, iv administered 10 mins prior to infarction measured during 1-hr postinfarction period (reference value: 19%); format: functional, Canis lupus familiaris, Heart
In short: (§1)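 Sclerosing agent (tetrafluorohexachlorobutane) injected into the anterior descending coronary artery to produce a multifocal ventricular arrhythmia. Single iv dose 10 min before infarction. Segmented ECG tracings over the 1 h after infarction were scored as the percentage of complexes of sinus origin (normal). Saline controls were run alongside.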

Canis familiaris [3] = experiment: Effect on cardiac conduction in anesthetized acute myocardial infarction dog model assessed as increase in QT duration at 20 mg/kg, iv administered 10 mins prior to infarction measured after 10 mins (reference value: 2 ms); format: functional, Canis lupus familiaris, Heart
Canis familiaris [4] = experiment: Myocardial depressant activity in iv dosed anesthetized dog at higher doses; format: ADME, organism-based, Canis lupus familiaris, Myocardium; settings: in vivo
Canis familiaris [5] = experiment: Reduction in heart rate in anesthetized acute myocardial infarction dog model at 20 mg/kg, iv administered 10 mins prior to infarction (reference value: 6 bpm); format: functional, Canis lupus familiaris
Canis familiaris [6] = experiment: Effect on cardiac conduction in anesthetized acute myocardial infarction dog model assessed as increase in PR interval at 20 mg/kg, iv administered 10 mins prior to infarction measured after 10 mins (reference value: 0 ms); format: functional, Canis lupus familiaris, Heart
Canis familiaris [7] = experiment: Reduction in heart rate in anesthetized acute myocardial infarction dog model at 40 mg/kg, iv administered 10 mins prior to infarction (reference value: 6 bpm); format: functional, Canis lupus familiaris
Canis familiaris [8] = experiment: Antiarrhythmic activity in anesthetized acute myocardial infarction dog model assessed as normal ECG complexes at 20 mg/kg, iv administered 10 mins prior to infarction measured during 1-hr postinfarction period (reference value: 19%); format: functional, Canis lupus familiaris, Heart; in short: as §1
Canis familiaris [9] = experiment: Effect on cardiac conduction in anesthetized acute myocardial infarction dog model assessed as increase in PR interval at 40 mg/kg, iv administered 10 mins prior to infarction measured after 10 mins (reference value: 0 ms); format: functional, Canis lupus familiaris, Heart
Canis familiaris [10] = experiment: Hypotensive activity in iv dosed anesthetized dog at higher doses; format: ADME, organism-based, Canis lupus familiaris; settings: in vivo

SMILES: CCN(CC)CCNC(=O)c1ccc(N)cc1 [PROCAINAMIDE]
- Time (Canis familiaris [1]): 33 ms
- Activity (Canis familiaris [2]): 55%
- Time (Canis familiaris [3]): 40 ms
- Activity (Canis familiaris [4]): Toxic
- Activity (Canis familiaris [5]): 26 bpm
- Time (Canis familiaris [6]): 10 ms
- Activity (Canis familiaris [7]): 25 bpm
- Activity (Canis familiaris [8]): 32%
- Time (Canis familiaris [9]): 23 ms
- Activity (Canis familiaris [10]): Toxic
